# NOD2-RIPK2 inh = blocks binding of human NOD2 to RIPK2; AID 624267; 360,000 tested, 0.38% active; O43353; CHO BLA complementation NOD2-RIPK2, CCF4 ratio; inhibition, % at 4.98 µM; in the data active = inhibition above about 21%;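 note: 0% = vehicle only and 100% = reference blocker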
# TLR4-MyD88 BLA = TLR4-MyD88 interaction inhibition in cells. HeLa CL3-4 TLR4/MyD88 BLA complementation, FRET ratio. inhibition, % at 8.4 µM. 200,000 tested, 0.18% active. AID 861; in the data active = inhibition above about 25%;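 note: 0% = vehicle and 100% = reference inhibitor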
# MC4R barr agon = activates human MC4R beta-arrestin recruitment; U2OS MC4R beta-arrestin complementation, luminescence; percent of melanotan II response, DMSO zero; activation, % at 8.9 µM; 360,000 tested, 0.98% active;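 active = activation above a per-plate cutoff, the mean activation of sample wells on that plate plus 3 SD, cut at about 8% in these data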
# Target sequence (P32245 whole entry, looked up): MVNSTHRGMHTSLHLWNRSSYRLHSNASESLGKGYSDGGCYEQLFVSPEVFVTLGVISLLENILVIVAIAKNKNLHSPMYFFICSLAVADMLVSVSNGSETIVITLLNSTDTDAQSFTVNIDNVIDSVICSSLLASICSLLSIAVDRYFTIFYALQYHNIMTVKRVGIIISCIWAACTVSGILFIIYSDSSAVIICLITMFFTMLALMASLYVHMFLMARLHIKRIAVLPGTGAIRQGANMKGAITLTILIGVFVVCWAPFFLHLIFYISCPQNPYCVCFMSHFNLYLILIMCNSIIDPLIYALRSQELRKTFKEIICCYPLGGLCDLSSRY
# MC4R antagonist = human MC4R antagonism in cAMP assay | MC4R-expressing cells, MTII-stimulated cAMP, LANCE TR-FRET | inhibition, % at 6.5 µM | 360,000 tested, 0.48% active | AID 540295;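 active = inhibition above its plate's cutoff, the mean of tested wells on that plate plus 3 SD, cut at about 29% in these data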;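 note: 0% = Melanotan II alone and 100% = Melanotan II plus saturating MCL0020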
#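 Assay system: U2OS cells stably expressing human melanocortin 4 receptor (MC4R) / Dosing: 6.5 µM / Timing: compound 30 min, challenge 1 h, detection 1 h / Measured by: Eu-cAMP/anti-cAMP TR-FRET, emission 671 nm / Replicates: singlicate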
# TLR9-MyD88 block = inhibitors of human TLR9-MyD88 binding; inhibition, % at 4.98 µM; CHO BLA complementation TLR9-MyD88, CCF4 FRET ratio; Q9NR96+Q99836; AID 504734; 340,000 tested, 0.21% active;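 active = inhibition above the mean over all tested compounds plus 3 SD, cut at about 21% in these data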;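 note: 0% = DMSO only wells and 100% = clavulanate BLA inhibitor control wells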
# MC4R barr ag = human MC4R beta-arrestin agonism confirmation; shares compounds with MC4R barr agon; U2OS MC4R beta-arrestin recruitment, luminescence; scaled DMSO 0%, Melanotan II 100%; activation, % at 8.9 µM; 2,400 tested, 31% active; AID 602192;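 active = mean activation across replicates above the hit cutoff set in the earlier primary screen, cut at about 8% in these data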
# MOR DOR agonist = activates mu-delta opioid heterodimer, MC4R agonist counter-screen. shares compounds with MC4R barr agon. U2OS PathHunter beta-arrestin, beta-gal luminescence; percent of deltorphin B response, DMSO zero. activation, % at 9.2 µM. 2,400 tested, 5.8% active. AID 602194;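 active = mean activation across replicates exceeds the hit threshold derived in the earlier primary screen, cut at about 18% in these data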;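 note: 100% = deltorphin B at 0.9 µM final and 0% = DMSO alone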
# An asterisk follows results filed as active; . = no result shown. Sampled rows, rich in hits. Any-hit rate of the full collection: about 1.8%.
SMILES,NOD2-RIPK2 inh,TLR4-MyD88 BLA,MC4R barr agon,MC4R antagonist,TLR9-MyD88 block,MC4R barr ag,MOR DOR agonist
CN(C)CCNC(=O)c1sc2nc(-c3ccccc3)cc(C(F)(F)F)c2c1N,17,.,5,-3,10,.,.
COc1ccc(-c2csc3nc(C)nc(N4CCCCC4)c23)cc1OC,-2,10,9.6*,5,-7,-1,4
Cc1ccc2c(c1)c1c(n2CC(O)Cn2c(C)nc3ccccc32)CCCC1 (centres undefined),-7,-15,9.6*,-2,9,4,8
O=C(NC1CCSc2ccccc21)c1ccc(Cl)c(S(=O)(=O)N2CCOCC2)c1 (centres undefined),-2,.,-5,2,-5,.,.
Cn1c(CCCOc2ccc(Cl)cc2Cl)nnc1SCC(=O)Nc1cccc(F)c1,3,-2,19*,-2,1,9.8*,10
O=C1CC(c2cc(Br)ccc2F)c2cc3c(cc2N1)CCC3 (centres undefined),7,22,16*,-22,10,3,4
O=C(COC(=O)/C=C/c1ccc([N+](=O)[O-])cc1)NC(c1ccccc1)c1ccccc1,-5,11,12*,5,5,2,1
COc1ccc(/C=C/C(=O)Nc2ccccc2C(=O)NCC(c2ccc(OC)cc2)N(C)C)cc1 (centres undefined),-3,.,2,6,-1,.,.
O=c1[nH]c(-c2ccc(-c3cccc(Cl)c3)o2)nc2ccccc12,13,.,13*,-3,1,-2,2
O=C(C[n+]1ccccc1)N1CCCc2ccccc21,-8,-6,4,2,5,.,.
COc1cccc(-c2ccc(C#N)c(SCC(=O)NCCc3cccc(Cl)c3)n2)c1,-19,14,13*,16,-1,18*,20*
CCOc1ccc(CC(=O)Nc2c(C(=O)Nc3ccccc3)oc3ccccc23)cc1OCC,-7,-6,15*,2,-4,11*,1
Cc1nnc(SCC(=O)NC2CCCC2)n1-c1ccccc1,6,.,-2,6,-3,.,.
Nc1nc(C(c2ccccc2)c2ccccc2)cs1,-10,.,0,10,4,.,.
O=C(Nc1cccc([N+](=O)[O-])c1)Nc1cccs1,0,-7,-4,3,7,.,.
Clc1ccc(CN2CCc3c([nH]c4ccccc34)C2)cc1Cl,-2,.,15*,8,-2,45*,23*
O=C(CC(=O)Nc1cc(Cl)ccc1Cl)Nc1cc(Cl)ccc1Cl,3,.,15*,9,-15,4,5
C[C@H](CO)N1C[C@H](C)[C@@H](CN(C)C(=O)Nc2ccc(C(F)(F)F)cc2)Oc2ccc(NS(=O)(=O)c3cn(C)cn3)cc2C1=O,-2,.,0,5,16,.,.
COC(=O)c1ccccc1NC(=O)COC(=O)/C=C/c1cccs1,-12,.,20*,4,2,4,2
CCC(C(=O)NCc1ccccc1)n1c(CSCCOc2ccccc2)nc2ccccc21 (centres undefined),3,.,.,.,.,.,.
CC1Cc2nc(SCC(=O)NCC3CCCO3)n(-c3ccccc3)c(=O)c2S1 (centres undefined),-2,.,0,4,3,.,.
CCCN(CCC)C(=O)c1cc2c(=O)[nH]c3ccc(C)cc3c2s1,-4,-12,1,15,7,.,.
COc1cc(/C=N/NC(=O)c2ccccn2)ccc1OC(=O)c1ccccc1Br,11,.,12*,-2,-13,5,1
O=C(N/N=C1/CC(c2ccccc2)Oc2ccccc21)C1CC1 (centres undefined),-10,-8,9.6*,10,2,8.7*,9
O=C(NCCc1ccccn1)C(F)(F)C(F)(F)C(F)(F)C(F)(F)C(F)(F)C(F)F,-5,9,0,3,-7,.,.
SMILES,NOD2-RIPK2 inh,TLR4-MyD88 BLA,MC4R barr agon,MC4R antagonist,TLR9-MyD88 block,MC4R barr ag,MOR DOR agonist
Cc1ccc2c(c1)c1c(n2CC(O)CN2CCCCCC2)CCCC1 (centres undefined),2,.,5,-4,5,.,.
COc1cccc(C(C)(O)c2nc(-c3cnc4ccccc4c3)cs2)c1 (centres undefined),-4,.,1,-5,.,.,.
COC(=O)c1cccc(NC(=O)c2nn(C(C)C)c(=O)c3ccccc23)c1,-3,-2,14*,3,6,0,3
COc1cc(/C=C/C(=O)OCC(=O)Nc2ccccc2Cl)cc(OC)c1OC,2,10,15*,1,6,4,10
COc1ccc(-c2cc(C(=O)Nc3ccccc3SC)no2)cc1OC,0,-11,39*,-5,-6,3,13
COc1ccc(CCC(C)NCc2ccc(Cl)c(Cl)c2)cc1 (centres undefined),0,.,2,-4,0,.,.
Cc1cc(Cl)cc2sc(NC(=O)c3ccco3)nc12,3,.,11*,8,-3,0,3
C#CCNC(=O)C1=C[C@H](c2cn(C(C)=O)c3ccccc23)C[C@H](OCc2ccc(CO)cc2)O1,-11,-2,0,16,-13,.,.
O=C(CNS(=O)(=O)c1ccc(Cl)c(C(F)(F)F)c1)NC1CCCCC1,-11,.,2,1,-1,.,.
O=C(NC(=S)N1CCOCC1)C12CC3CCC(CC(C3)C1)C2,-4,4,-1,10,-9,.,.
COc1ccc(NC(=O)CSc2n[nH]c(CNc3cccc(C)c3)n2)cc1,-6,.,0,1,1,.,.
O=C(OC(C(=O)NC1CCCCC1)c1ccc(C(F)(F)F)cc1)c1ccco1 (centres undefined),-2,.,11*,-2,-2,2,4
CSc1nc2sc3c(c2c(=O)n1C)CCC3,10,.,-1,2,-5,.,.
O=C(Nc1nnc(CCc2ccccc2)s1)c1cccc(F)c1,9,.,14*,8,5,1,5
CN(C)S(=O)(=O)c1ccc(C(=O)OCc2nnc(-c3ccccc3)o2)cc1,-3,.,0,16,-2,.,.
COc1ccc(/C=C2\SC(=S)N(CCCC(=O)Nc3ccc(O)cc3)C2=O)cc1,-9,.,17*,27,3,10*,2
O=S(=O)(c1ccccc1)N1CCN(c2nc(-c3cccnc3)nc3ccccc23)CC1,-1,.,3,11,0,.,.
COc1cc(/C=N/N=C(/N)c2nonc2N)cc(Br)c1OCc1ccccc1C,2,-15,16*,25,-2,6,3
Cc1ccccc1NC(=O)Cc1nc(COC(=O)c2ccc(NC(N)=O)cc2)cs1,-9,.,-1,2,-3,.,.
